From publication PMC4186986 (Acta Pharmacologica Sinica, 2014)

What was measured:
Format in all cases: cell-based
[1] = test system: cyclin A, cyclin E, CDK2 in MDA-MB-231 cells; assay: Western blot of cell cycle regulatory proteins; conditions: MDA-MB-231, 48 h; compounds together with 1 nmol/L E2
Procedure, shortened: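 MDA-MB-231 cells in DMEM/F12 with 10% charcoal-stripped FBS, seeded at 2×10^5 cells/well, treated 48 h with 1 nmol/L E2 plus test compound at several concentrations. Run on 12% SDS-PAGE, transferred to PVDF, probed overnight at 4 °C for cyclin A, cyclin E and CDK2, with ECL detection. GAPDH served as loading control; three independent experiments.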

[2] = test system: MCF-7 cells; assay: MTT anti-proliferation assay, MCF-7; conditions: Homo sapiens, MCF7, 48 h, read-out: MCF-7 inhibition (%)
Procedure, shortened: (§1)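 MCF-7 or MDA-MB-231 cells seeded at 10^5 cells/mL in phenol red-free DMEM/F12 with 10% charcoal-stripped FBS. Exposed to test compound at 0.01–100 μmol/L for 48 h (37 °C, 5% CO2), then MTT (5 mg/mL stock) for 4 h. Formazan dissolved in DMSO; absorbance read at 570 nm. Inhibition taken relative to DMSO-treated cells set as 100% viability; single-point values at 100 μmol/L final.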

[3] = test system: MDA-MB-231 cells; assay: MTT anti-proliferation assay, MDA-MB-231; conditions: Homo sapiens, MDA-MB-231, 48 h, read-out: MDA-MB-231 inhibition (%)
Procedure, shortened: as §1

SMILES | expression level of CDK2 [1] | expression level of cyclin A [1] | expression level of cyclin E [1] | inhibition at 100 µM [2] | inhibition at 100 µM [3]
C[C@]12CC[C@@H]3c4ccc(O)cc4CC[C@H]3[C@@H]1CC[C@@H]2O [Estradiol, 17β-estrodial] | increased the expression | increased the expression | increased the expression |  | 
CC/C(=C(\c1ccccc1)c1ccc(OCCN(C)C)cc1)c1ccccc1 [Tamoxifen] |  |  |  | 93.3% | 80.5%
